Test system: MCF7
Test: Cytotoxicity against human MCF7 cells by MTT assay
Format: functional, cell-based
Conditions: not given
Outline: (§1)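 Cells grown in RPMI-1640 with 10% fetal calf serum plus penicillin and streptomycin, 37 °C, 5% CO₂. Compounds in DMSO, final ≤2% (v/v), tested in 96-well cultures with MTT staining. IC₅₀ = concentration cutting optical density 50% versus untreated cells; three replicate wells per point; mean of three independent determinations.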

Compound	IC50 [µM]
CCn1c2cc(OCC(C)C)ccc2c2cc[n+](Cc3ccccc3)c(C)c21.[Br-]	11.1
CCn1c2cc(OCc3ccccc3)ccc2c2cc[n+](Cc3ccccc3)c(C)c21	67.6
CCCCn1c2cc(OCC(C)C)ccc2c2cc[n+](Cc3ccccc3)c(C)c21	10.4
CCCCCCCCOc1ccc2c3cc[n+](Cc4ccccc4)c(C)c3n(CCCC)c2c1	4.1
CCCCn1c2cc(OCc3ccccc3)ccc2c2cc[n+](Cc3ccccc3)c(C)c21	15.7

Test system: Mus musculus
Test: Neurotoxicity in ip dosed C57BL/6 mouse assessed as tremble, twitch, jumping and supination response
Format: toxicity, organism-based
Conditions: in vivo
Outline: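 C57BL/6 mice (9–12 weeks, 18–22 g), fasted overnight with water, dosed i.p. with 1.0–500 mg/kg in 0.5% CMC-Na; 10 per group (5 male, 5 female). Watched continuously 2 h for tremor, twitch, jumping, supination and other behavior, then intermittently to 24 h and occasionally to 14 days; killed day 14, with heart, liver and kidneys inspected.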

Compound	Activity
CCn1c2cc(OCC(C)C)ccc2c2cc[n+](Cc3ccccc3)c(C)c21.[Br-]	Non-toxic

Test system: A-375
Test: Cytotoxicity against human A375 cells by MTT assay
Format: functional, cell-based
Conditions: not given
Outline: as §1

Compound	IC50 [µM]
CCn1c2cc(OCC(C)C)ccc2c2cc[n+](Cc3ccccc3)c(C)c21.[Br-]	7.8
CCn1c2cc(OCc3ccccc3)ccc2c2cc[n+](Cc3ccccc3)c(C)c21	12.3
CCCCn1c2cc(OCC(C)C)ccc2c2cc[n+](Cc3ccccc3)c(C)c21	4.2
CCCCCCCCOc1ccc2c3cc[n+](Cc4ccccc4)c(C)c3n(CCCC)c2c1	< 1.5
CCCCn1c2cc(OCc3ccccc3)ccc2c2cc[n+](Cc3ccccc3)c(C)c21	4

Test system: HT-29
Test: Cytotoxicity against human HT-29 cells by MTT assay
Format: functional, cell-based
Conditions: not given
Outline: as §1

Compound	IC50 [µM]
CCn1c2cc(OCC(C)C)ccc2c2cc[n+](Cc3ccccc3)c(C)c21.[Br-]	4
CCn1c2cc(OCc3ccccc3)ccc2c2cc[n+](Cc3ccccc3)c(C)c21	10.9
CCCCn1c2cc(OCC(C)C)ccc2c2cc[n+](Cc3ccccc3)c(C)c21	3.1
CCCCCCCCOc1ccc2c3cc[n+](Cc4ccccc4)c(C)c3n(CCCC)c2c1	3.2
CCCCn1c2cc(OCc3ccccc3)ccc2c2cc[n+](Cc3ccccc3)c(C)c21	3.7

Test system: Bel-7402
Test: Cytotoxicity against human Bel7402 cells by MTT assay
Format: functional, cell-based
Conditions: not given
Outline: as §1

Compound	IC50 [µM]
CCn1c2cc(OCC(C)C)ccc2c2cc[n+](Cc3ccccc3)c(C)c21.[Br-]	3.2
CCn1c2cc(OCc3ccccc3)ccc2c2cc[n+](Cc3ccccc3)c(C)c21	3.6
CCCCn1c2cc(OCC(C)C)ccc2c2cc[n+](Cc3ccccc3)c(C)c21	2.7
CCCCCCCCOc1ccc2c3cc[n+](Cc4ccccc4)c(C)c3n(CCCC)c2c1	0.86
CCCCn1c2cc(OCc3ccccc3)ccc2c2cc[n+](Cc3ccccc3)c(C)c21	3.6

Test system: 786-0
Test: Cytotoxicity against human 786-0 cells by MTT assay
Format: functional, cell-based
Conditions: not given
Outline: as §1

Compound	IC50 [µM]
CCn1c2cc(OCC(C)C)ccc2c2cc[n+](Cc3ccccc3)c(C)c21.[Br-]	8.5
CCn1c2cc(OCc3ccccc3)ccc2c2cc[n+](Cc3ccccc3)c(C)c21	15.4
CCCCn1c2cc(OCC(C)C)ccc2c2cc[n+](Cc3ccccc3)c(C)c21	2.5
CCCCCCCCOc1ccc2c3cc[n+](Cc4ccccc4)c(C)c3n(CCCC)c2c1	< 1.5
CCCCn1c2cc(OCc3ccccc3)ccc2c2cc[n+](Cc3ccccc3)c(C)c21	< 1.5

Test system: KB
Test: Cytotoxicity against human KB cells by MTT assay
Format: functional, cell-based
Conditions: not given
Outline: as §1

Compound	IC50 [µM]
CCn1c2cc(OCC(C)C)ccc2c2cc[n+](Cc3ccccc3)c(C)c21.[Br-]	< 1.7
CCn1c2cc(OCc3ccccc3)ccc2c2cc[n+](Cc3ccccc3)c(C)c21	8.7
CCCCn1c2cc(OCC(C)C)ccc2c2cc[n+](Cc3ccccc3)c(C)c21	2
CCCCCCCCOc1ccc2c3cc[n+](Cc4ccccc4)c(C)c3n(CCCC)c2c1	< 1.5
CCCCn1c2cc(OCc3ccccc3)ccc2c2cc[n+](Cc3ccccc3)c(C)c21	4

Test system: SCaBER
Test: Cytotoxicity against human SCaBER cells by MTT assay
Format: functional, cell-based
Conditions: not given
Outline: as §1

Compound	IC50 [µM]
CCn1c2cc(OCC(C)C)ccc2c2cc[n+](Cc3ccccc3)c(C)c21.[Br-]	34.1
CCn1c2cc(OCc3ccccc3)ccc2c2cc[n+](Cc3ccccc3)c(C)c21	46.3
CCCCn1c2cc(OCC(C)C)ccc2c2cc[n+](Cc3ccccc3)c(C)c21	18.2
CCCCCCCCOc1ccc2c3cc[n+](Cc4ccccc4)c(C)c3n(CCCC)c2c1	4.6
CCCCn1c2cc(OCc3ccccc3)ccc2c2cc[n+](Cc3ccccc3)c(C)c21	8.5

Test system: HeLa
Test: Cytotoxicity against human HeLa cells by MTT assay
Format: functional, cell-based
Conditions: not given
Outline: as §1

Compound	IC50 [µM]
CCn1c2cc(OCC(C)C)ccc2c2cc[n+](Cc3ccccc3)c(C)c21.[Br-]	4.9
CCn1c2cc(OCc3ccccc3)ccc2c2cc[n+](Cc3ccccc3)c(C)c21	56.3
CCCCn1c2cc(OCC(C)C)ccc2c2cc[n+](Cc3ccccc3)c(C)c21	3.9
CCCCCCCCOc1ccc2c3cc[n+](Cc4ccccc4)c(C)c3n(CCCC)c2c1	4
CCCCn1c2cc(OCc3ccccc3)ccc2c2cc[n+](Cc3ccccc3)c(C)c21	2.2

Test system: OS-RC-2
Test: Cytotoxicity against human OS-RC2 cells by MTT assay
Format: functional, cell-based
Conditions: not given
Outline: as §1

Compound	IC50 [µM]
CCn1c2cc(OCC(C)C)ccc2c2cc[n+](Cc3ccccc3)c(C)c21.[Br-]	10.6
CCn1c2cc(OCc3ccccc3)ccc2c2cc[n+](Cc3ccccc3)c(C)c21	15.9
CCCCn1c2cc(OCC(C)C)ccc2c2cc[n+](Cc3ccccc3)c(C)c21	3.2
CCCCCCCCOc1ccc2c3cc[n+](Cc4ccccc4)c(C)c3n(CCCC)c2c1	< 1.5
CCCCn1c2cc(OCc3ccccc3)ccc2c2cc[n+](Cc3ccccc3)c(C)c21	3.6

Test system: not listed separately
Test: Acute toxicity in ip dosed C57BL/6 mouse measured up to 14 days
Format: organism-based
Conditions: in vivo
Outline: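 Healthy C57BL/6 mice (9–12 weeks, 18–22 g), fasted overnight, 10 per group (5 male, 5 female). Single i.p. dose, 1.0 to 500 mg/kg in 0.5% CMC-Na. Watched continuously for 2 h, intermittently over 24 h, then occasionally to day 14 for behaviour, deaths and delayed effects. Heart, liver and kidneys inspected at necropsy. LD50 derived graphically.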

Compound	LD50 at 336 h [mg/kg]
CCn1c2cc(OCC(C)C)ccc2c2cc[n+](Cc3ccccc3)c(C)c21.[Br-]	12.5

Test system: not listed separately
Test: Cytotoxicity against human Blu-87 cells by MTT assay
Format: functional, cell-based
Conditions: not given
Outline: as §1

Compound	IC50 [µM]
CCn1c2cc(OCC(C)C)ccc2c2cc[n+](Cc3ccccc3)c(C)c21.[Br-]	25.9
CCn1c2cc(OCc3ccccc3)ccc2c2cc[n+](Cc3ccccc3)c(C)c21	22.1
CCCCn1c2cc(OCC(C)C)ccc2c2cc[n+](Cc3ccccc3)c(C)c21	12.3
CCCCCCCCOc1ccc2c3cc[n+](Cc4ccccc4)c(C)c3n(CCCC)c2c1	2
CCCCn1c2cc(OCc3ccccc3)ccc2c2cc[n+](Cc3ccccc3)c(C)c21	4.6

Test system: U-251
Test: Cytotoxicity against human U251 cells by MTT assay
Format: functional, cell-based
Conditions: not given
Outline: as §1

Compound	IC50 [µM]
CCn1c2cc(OCC(C)C)ccc2c2cc[n+](Cc3ccccc3)c(C)c21.[Br-]	17.3
CCn1c2cc(OCc3ccccc3)ccc2c2cc[n+](Cc3ccccc3)c(C)c21	16.2
CCCCn1c2cc(OCC(C)C)ccc2c2cc[n+](Cc3ccccc3)c(C)c21	12.1
CCCCCCCCOc1ccc2c3cc[n+](Cc4ccccc4)c(C)c3n(CCCC)c2c1	2
CCCCn1c2cc(OCc3ccccc3)ccc2c2cc[n+](Cc3ccccc3)c(C)c21	5.5

Test system: CWR22R
Test: Cytotoxicity against human 22Rv1 cells by MTT assay
Format: functional, cell-based
Conditions: not given
Outline: as §1

Compound	IC50 [µM]
CCCCn1c2cc(OCC(C)C)ccc2c2cc[n+](Cc3ccccc3)c(C)c21	6.7
CCCCCCCCOc1ccc2c3cc[n+](Cc4ccccc4)c(C)c3n(CCCC)c2c1	2.9
CCCCn1c2cc(OCc3ccccc3)ccc2c2cc[n+](Cc3ccccc3)c(C)c21	2.1

Test system: 769-P
Test: Cytotoxicity against human 769-P cells by MTT assay
Format: functional, cell-based
Conditions: not given
Outline: as §1

Compound	IC50 [µM]
CCn1c2cc(OCC(C)C)ccc2c2cc[n+](Cc3ccccc3)c(C)c21.[Br-]	5.2
CCn1c2cc(OCc3ccccc3)ccc2c2cc[n+](Cc3ccccc3)c(C)c21	8.9
CCCCn1c2cc(OCC(C)C)ccc2c2cc[n+](Cc3ccccc3)c(C)c21	4.6
CCCCCCCCOc1ccc2c3cc[n+](Cc4ccccc4)c(C)c3n(CCCC)c2c1	< 1.5
CCCCn1c2cc(OCc3ccccc3)ccc2c2cc[n+](Cc3ccccc3)c(C)c21	20

Test system: HepG2
Test: Cytotoxicity against human HepG2 cells by MTT assay
Format: functional, cell-based
Conditions: not given
Outline: as §1

Compound	IC50 [µM]
CCn1c2cc(OCC(C)C)ccc2c2cc[n+](Cc3ccccc3)c(C)c21.[Br-]	9.6
CCn1c2cc(OCc3ccccc3)ccc2c2cc[n+](Cc3ccccc3)c(C)c21	49.9
CCCCn1c2cc(OCC(C)C)ccc2c2cc[n+](Cc3ccccc3)c(C)c21	4.2
CCCCCCCCOc1ccc2c3cc[n+](Cc4ccccc4)c(C)c3n(CCCC)c2c1	2.7
CCCCn1c2cc(OCc3ccccc3)ccc2c2cc[n+](Cc3ccccc3)c(C)c21	2.7

Test system: BGC-823
Test: Cytotoxicity against human BGC823 cells by MTT assay
Format: functional, cell-based
Conditions: not given
Outline: as §1

Compound	IC50 [µM]
CCn1c2cc(OCC(C)C)ccc2c2cc[n+](Cc3ccccc3)c(C)c21.[Br-]	10.6
CCn1c2cc(OCc3ccccc3)ccc2c2cc[n+](Cc3ccccc3)c(C)c21	66.1
CCCCn1c2cc(OCC(C)C)ccc2c2cc[n+](Cc3ccccc3)c(C)c21	4.6
CCCCCCCCOc1ccc2c3cc[n+](Cc4ccccc4)c(C)c3n(CCCC)c2c1	3.7
CCCCn1c2cc(OCc3ccccc3)ccc2c2cc[n+](Cc3ccccc3)c(C)c21	21.4

Test system: not listed separately
Test: Antitumor activity against mouse Sarcoma 180 cells xenografted in mouse assessed as tumor inhibition at 2.5 mg/kg, ip qd for 7 days measured every 3 days for 21 days
Format: functional
Conditions: Sarcoma-180, ip, route intraperitoneal

Compound	inhibition in vivo at 2.5 mg/kg [%]
CCn1c2cc(OCC(C)C)ccc2c2cc[n+](Cc3ccccc3)c(C)c21.[Br-]	44.2

Test system: A549
Test: Cytotoxicity against human A549 cells by MTT assay
Format: functional, cell-based
Conditions: not given
Outline: as §1

Compound	IC50 [µM]
CCn1c2cc(OCC(C)C)ccc2c2cc[n+](Cc3ccccc3)c(C)c21.[Br-]	11.6
CCn1c2cc(OCc3ccccc3)ccc2c2cc[n+](Cc3ccccc3)c(C)c21	19.6
CCCCn1c2cc(OCC(C)C)ccc2c2cc[n+](Cc3ccccc3)c(C)c21	3.8
CCCCCCCCOc1ccc2c3cc[n+](Cc4ccccc4)c(C)c3n(CCCC)c2c1	< 1.5
CCCCn1c2cc(OCc3ccccc3)ccc2c2cc[n+](Cc3ccccc3)c(C)c21	4.4

Test system: Lewis lung carcinoma cell line
Test: Antitumor activity against mouse LLC cells xenografted in mouse assessed as tumor inhibition at 2.5 mg/kg, ip qd for 7 days measured every 3 days for 21 days
Format: functional
Conditions: route intraperitoneal

Compound	inhibition in vivo at 2.5 mg/kg [%]
CCn1c2cc(OCC(C)C)ccc2c2cc[n+](Cc3ccccc3)c(C)c21.[Br-]	30
